High-throughput results as filed in PubChem.
Shown are actives, neighbours in structure and some others; about 3.5% of the full set was active somewhere.
MrgX1 ag: human MrgX1 receptor agonism, primary screen | Q96LB2 | MrgX1-HEK293 cells, Fluo-4 calcium fluorescence, agonist mode; stronger effect = higher value | B-score at 10 µM | 310,000 compounds, 0.44% hits | AID 588627;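 active = calcium response B-score plate-corrected fluorescence ratio at least 3 library SD, with starting fluorescence B-score inside 5 SD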
Target sequence (Q96LB2 whole entry, looked up): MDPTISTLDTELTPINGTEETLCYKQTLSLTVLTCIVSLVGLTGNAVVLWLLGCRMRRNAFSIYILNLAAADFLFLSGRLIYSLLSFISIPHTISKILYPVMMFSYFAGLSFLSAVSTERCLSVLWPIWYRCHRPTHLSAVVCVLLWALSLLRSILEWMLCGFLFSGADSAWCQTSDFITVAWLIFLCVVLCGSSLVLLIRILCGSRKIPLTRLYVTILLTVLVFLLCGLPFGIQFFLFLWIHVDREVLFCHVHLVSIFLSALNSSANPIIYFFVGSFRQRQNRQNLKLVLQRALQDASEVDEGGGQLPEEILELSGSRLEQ
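Test system: HEK293 cells stably expressing human MrgX1 receptor; Input: fifteen thousand cells per well; Dosing: compound delivered in addition one of three; Schedule: overnight seeding, then 1 h dark dye loading; Technique: Fluo-4 NW calcium fluorescence; Measure: B-scored fluorescence response ratio; Controls: positive and negative controls per plate.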
MrgX1 antag: blocks BAM8-22 activation of human MrgX1 receptor; B-score at 10 µM; Q96LB2; AID 588676; 310,000 compounds, 1.3% hits; MRGX1-HEK293 calcium flux, Fluo-4, BAM8-22 antagonism; stronger effect = lower value;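 active = calcium-response B-score plate-corrected more than 3 library SD below zero, starting fluorescence within 5 deviations, no agonist response on first addition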;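 note: peak minus trough fluorescence over baseline after final BAM8-22 challenge near maximal dose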
RGS4 pot: potentiators or activators of RGS4. HEK293 M3R/inducible RGS4, carbachol calcium flux Fluo4; stronger effect = lower value. B-score at 10 µM. 310,000 compounds, 0.92% hits. AID 463111;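 active = B-score of the integrated calcium signal more than 4 SD below the library mean, with starting fluorescence not abnormally high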;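 note: negative B-score means reduced calcium response which marks RGS4 activation or potentiation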
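Material: M3R-expressing HEK293 line, RGS4 induced by doxycycline | Schedule: Overnight RGS4 induction, 30 min dye load 37 °C, 20 min compound RT | Measured by: Fluo4 fluorescence kinetic imaging of calcium | Read-out: Integrated calcium ratio converted to B score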
MrgX1 PAM: allosterically activates human MrgX1 receptor signaling; AID 588675; 310,000 compounds, 0.63% hits; B-score at 10 µM; MrgX1-HEK293, Fluo-4 calcium flux, FDSS; stronger effect = higher value;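 active = plate-corrected calcium response at least 3 library SD above typical, normal starting fluorescence, not activating the receptor alone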;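 note: compound read alongside a low EC10 to EC30 dose of BAM8-22 agonist; peak minus trough fluorescence over baseline measured at the second addition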
RGS4 block: inhibitors of human RGS4; B-score at 10 µM; HEK293 M3R/RGS4 inducible, Fluo-4 calcium flux; stronger effect = higher value; triggered by carbachol at its EC20; 310,000 compounds, 0.45% hits;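 active = B-score, a plate-corrected calcium signal, over three deviations above library mean, with baseline fluorescence within five deviations of library mean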;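 note: RGS4 expression induced by doxycycline in cells with stable M3 receptor; B-score is computed from the integrated fluorescence ratio over baseline after carbachol; higher B-score means a larger calcium signal and so more RGS4 inhibition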
Target sequence (P49798 whole entry, looked up): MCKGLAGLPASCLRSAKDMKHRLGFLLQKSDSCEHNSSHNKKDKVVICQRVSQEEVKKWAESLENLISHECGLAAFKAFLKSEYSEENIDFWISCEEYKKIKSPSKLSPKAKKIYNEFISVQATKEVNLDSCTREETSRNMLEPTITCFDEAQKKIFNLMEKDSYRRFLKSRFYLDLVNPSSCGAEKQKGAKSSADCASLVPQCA
A number is an active result.

Screening O=C(COc1ccc(Cl)cc1Cl)NN1C(=O)C2C3C=CC(C3)C2C1=O (stereo not drawn) returned MrgX1 ag inactive, MrgX1 antag inactive, RGS4 pot inactive, MrgX1 PAM inactive and RGS4 block inactive.
C#CCOCCOCCOCCNc1nc(N2CCN(C(=O)CCCCCCCCCCNC(=O)[C@@H](CCC(=O)O)n3cc(CCCCCN)nn3)CC2)nc(N2CCN(C(=O)CCCCCCCCCCNC(=O)[C@H](CCCCN)n3cc(C[C@@H](C)CC)nn3)CC2)n1 was read as MrgX1 ag 70, MrgX1 antag inactive and MrgX1 PAM inactive.
`C=CCOn1c(=O)c(-c2ccc(OC)c(OC)c2)[n+]([O-])c2ccccc21` gave MrgX1 ag inactive, MrgX1 antag inactive, RGS4 pot inactive, MrgX1 PAM inactive and RGS4 block inactive.
`NC(=O)c1sc(=S)n2c1[nH]c(=O)c1sccc12` gave MrgX1 ag inactive, MrgX1 antag inactive, RGS4 pot inactive, MrgX1 PAM 16 and RGS4 block inactive.
Screening COc1ccc(Nc2nc(-c3ccccc3F)nc3ccccc23)cc1OC returned MrgX1 ag inactive, MrgX1 antag inactive, RGS4 pot -7.19, MrgX1 PAM inactive and RGS4 block inactive.
Screening c1coc(C2Nc3cccc4cccc(c34)N2)c1 returned MrgX1 ag inactive, MrgX1 antag inactive, RGS4 pot inactive, MrgX1 PAM inactive and RGS4 block 7.2.
`Oc1ccccc1/C=N/n1cnn(Cc2ccccc2Cl)c1=S` gave MrgX1 ag inactive, MrgX1 antag -6.1, RGS4 pot inactive, MrgX1 PAM inactive and RGS4 block inactive.
Screening CCOC(=O)C1CCN(C(=O)COC(=O)C2CCN(S(=O)(=O)c3ccc(C)c(C)c3)CC2)CC1 returned MrgX1 ag inactive, MrgX1 antag inactive, RGS4 pot inactive, MrgX1 PAM inactive and RGS4 block inactive.
For CC(C)C(NC(=O)c1ccc(Cl)cc1)C(=O)NC1=NCCS1 (stereo not drawn) the results were MrgX1 ag inactive, MrgX1 antag inactive, RGS4 pot inactive, MrgX1 PAM inactive and RGS4 block inactive.
`COc1cc(/C=C2/C(=N)N3C=CSC3=NC2=O)ccc1OCCOc1ccc(NC(C)=O)cc1` gave MrgX1 ag inactive, MrgX1 antag inactive, RGS4 pot inactive, MrgX1 PAM 14 and RGS4 block inactive.
O=C(COc1coc(CN2CCN(c3ccccc3F)CC2)cc1=O)NCC1CCCO1 (stereo not drawn) was read as MrgX1 ag inactive, MrgX1 antag inactive, RGS4 pot inactive, MrgX1 PAM inactive and RGS4 block inactive.
Cc1oc(-c2ccccc2Cl)nc1CS(=O)CC(=O)NCCCN1CC(C)CC(C)C1 (stereo not drawn) was read as MrgX1 ag inactive, MrgX1 antag inactive, RGS4 pot inactive, MrgX1 PAM inactive and RGS4 block inactive.
Screening CC(OC(=O)c1cccc([N+](=O)[O-])c1)C(=O)NCc1ccc2c(c1)OCO2 (stereo not drawn) returned MrgX1 ag inactive, MrgX1 antag -5.9, RGS4 pot inactive, MrgX1 PAM inactive and RGS4 block inactive.
COc1cc2cc(CN(Cc3cccnc3)C(=O)Nc3ccccc3F)c(=O)[nH]c2cc1OC was read as MrgX1 ag inactive, MrgX1 antag inactive, RGS4 pot inactive, MrgX1 PAM inactive and RGS4 block inactive.
COc1ccc(NC(=O)CSCC(=O)Nc2cccc3ncccc23)cc1 was read as MrgX1 ag inactive, MrgX1 antag inactive, RGS4 pot inactive, MrgX1 PAM inactive and RGS4 block inactive.
For Cc1ccc(S(=O)(=O)/N=C(/Sc2ccccc2C(=O)O)c2ccccc2)cc1 the results were MrgX1 ag inactive, MrgX1 antag inactive, RGS4 pot inactive, MrgX1 PAM inactive and RGS4 block inactive.
For CC(C(=O)Nc1ccccc1)N(C)CCOc1ccc(Br)cc1 (stereo not drawn) the results were MrgX1 ag inactive, MrgX1 antag inactive, RGS4 pot inactive, MrgX1 PAM inactive and RGS4 block inactive.
`O=C1NCC(c2ccccc2)C1C(=O)N/N=C/c1ccc(Cl)s1` (stereo not drawn) gave MrgX1 ag 31.5, MrgX1 antag inactive, RGS4 pot inactive, MrgX1 PAM inactive and RGS4 block inactive.
For Cc1ccc(C(=O)Nc2cccnc2N2CCN(C)CC2)cc1 the results were MrgX1 ag inactive, MrgX1 antag inactive, RGS4 pot inactive, MrgX1 PAM inactive and RGS4 block inactive.
`Cc1cccc2sc(NNC(=O)c3cc(=O)c4ccccc4o3)nc12` gave MrgX1 ag inactive, MrgX1 antag inactive, RGS4 pot inactive, MrgX1 PAM inactive and RGS4 block inactive.
For O=C(O)c1ccc(Nc2ncnc3scc(-c4ccccc4)c23)cc1 the results were MrgX1 ag 30, MrgX1 antag inactive, RGS4 pot inactive, MrgX1 PAM inactive and RGS4 block inactive.
`Cc1cccc2[nH]c3c(=O)n(CCN4CCNCC4)cnc3c12` gave MrgX1 ag inactive, MrgX1 antag inactive, RGS4 pot inactive, MrgX1 PAM inactive and RGS4 block inactive.
For CC1(C#CC[N+]2(C)CCCCC2)CCC2C(O1)c1ccccc1OC2(C)C (stereo not drawn) the results were MrgX1 ag inactive, MrgX1 antag inactive, RGS4 pot -6.98, MrgX1 PAM inactive and RGS4 block inactive.
`Cc1cccc(NC(=O)c2cccnc2)c1` gave MrgX1 ag inactive, MrgX1 antag inactive, RGS4 pot inactive, MrgX1 PAM inactive and RGS4 block inactive.
`O=C(CCCO)c1ccc2c(c1)OCCO2` gave MrgX1 ag inactive, MrgX1 antag inactive, RGS4 pot inactive, MrgX1 PAM inactive and RGS4 block inactive.
For Cc1cccc2cc(C(c3nnnn3CC3CCCO3)N3CCc4ccccc4C3)c(=O)[nH]c12 (stereo not drawn) the results were MrgX1 ag inactive, MrgX1 antag -5.1 and MrgX1 PAM inactive.
`O=C(CCC(=O)OCc1cccc([N+](=O)[O-])c1)Nc1ccccc1Cl` gave MrgX1 ag inactive, MrgX1 antag inactive, RGS4 pot inactive, MrgX1 PAM inactive and RGS4 block inactive.
`CCc1nnc(SCC(=O)N2CCCC(N3CCN(c4ccccc4C)CC3)C2)o1` (stereo not drawn) gave MrgX1 ag inactive, MrgX1 antag inactive, RGS4 pot inactive, MrgX1 PAM inactive and RGS4 block inactive.
C/C(=C\C(=O)C(F)(F)F)Nc1cc(C)cc(C)c1 was read as MrgX1 ag inactive, MrgX1 antag inactive, RGS4 pot inactive, MrgX1 PAM inactive and RGS4 block inactive.
For O=C1NC2(CCCCC2)C(=O)N1Cc1ccc([N+](=O)[O-])cc1 the results were MrgX1 ag inactive, MrgX1 antag -7.2, RGS4 pot inactive, MrgX1 PAM inactive and RGS4 block inactive.
For Cc1cc(-c2ccccc2)nc2cc(C(=O)N(Cc3ccccc3)Cc3ccccc3)nn12 the results were MrgX1 ag inactive, MrgX1 antag inactive, RGS4 pot -7.9, MrgX1 PAM inactive and RGS4 block inactive.
`Cc1ccc2c(c1)S/C(=C/c1ccc[n+](C)c1)N2CCO` gave MrgX1 ag inactive, MrgX1 antag inactive, RGS4 pot -7, MrgX1 PAM inactive and RGS4 block inactive.
Screening COc1ccc(CCN(C(=O)c2cccc(F)c2)C2CC(=O)N(c3ccccc3)C2=O)cc1 (stereo not drawn) returned MrgX1 ag inactive, MrgX1 antag inactive, RGS4 pot inactive, MrgX1 PAM inactive and RGS4 block inactive.
